High-throughput results from PubChem BioAssay.
The list is not random: actives were taken first. Their share in the collection is about 2.5%.
MC4R antag cAMP – blocks human MC4R cAMP signaling; P32245; MC4R-expressing cells, MTII-stimulated cAMP, LANCE TR-FRET; inhibition, % at 6.5 µM; 360,000 tested, 0.48% active;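 active = inhibition above its plate's cutoff, the mean of tested wells on that plate plus 3 SD, cut at about 29% in these data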;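 also: 0% = Melanotan II alone and 100% = Melanotan II plus saturating MCL0020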
Target sequence (P32245 whole entry, looked up): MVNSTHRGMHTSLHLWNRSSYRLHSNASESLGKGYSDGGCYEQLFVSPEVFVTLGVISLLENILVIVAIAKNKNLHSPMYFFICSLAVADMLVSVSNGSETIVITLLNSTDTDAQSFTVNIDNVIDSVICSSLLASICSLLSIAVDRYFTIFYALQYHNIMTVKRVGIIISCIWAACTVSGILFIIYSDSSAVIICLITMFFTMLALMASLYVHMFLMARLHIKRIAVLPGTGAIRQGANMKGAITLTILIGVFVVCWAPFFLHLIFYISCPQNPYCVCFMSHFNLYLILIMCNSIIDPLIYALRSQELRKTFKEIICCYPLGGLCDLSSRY
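Material – human MC4R-expressing U2OS cells · Repeats – no replicates · Detection – TR-FRET with Eu-cAMP and labeled anti-cAMP, 671 nm · Times – compound 30 min, challenge 1 h, detection 1 h · Compound – single nominal compound dose of 6.5 µM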
MC4R barr agon – human MC4R agonism via beta-arrestin. P32245. U2OS MC4R beta-arrestin complementation, luminescence; percent of melanotan II response, DMSO zero. activation, % at 8.9 µM. 360,000 tested, 0.98% active. AID 540308;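 active = activation above a per-plate cutoff, the mean activation of sample wells on that plate plus 3 SD, cut at about 8% in these data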
Exocytosis inh – blocks lytic granule exocytosis; TALL-104 LAMP-1 surface exposure, flow cytometry; cells stimulated with thapsigargin and PMA; inhibition, % at 10 µM; 360,000 tested, 0.66% active; AID 651702;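 active = inhibition above about 55%, limit read from the data; inconclusive = no clear call, values can overlap the other calls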
A1 inh – inhibitors of the anti-apoptotic protein A1, read as caspase activation; MEF A1-2A-BIM cells, Caspase-Glo 3/7 luminescence, 3 h; percent of clofoctol response, vehicle zero; caspase activation, % (no concentration beside the values); 330,000 tested, 0.066% active; AID 2462;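 active = over half of replicate activation scores above 10%, or exactly half above 10 with the replicate mean above 10; inconclusive = replicate mean below 10 yet half the replicates above 10; inactive = over half of replicates below 10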
sPLA2-III inh – Blocks human group III sPLA2 activity; 370,000 tested, 0.56% active; Q9NZ20; inhibition, % at 12.2 µM; QFRET BODIPY PC-A2 liposome hydrolysis, fluorescence; AID 743126;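 active = inhibition above mean plus 3 SD of compounds lying within the high and low control bounds, cut at about 19% in these data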;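 also: 0% = median of test compound wells and 100% = no enzyme DMSO wells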
NTR1 ag – agonists of human neurotensin receptor NTR1; AID 493036; activation, % at 20 µM; 330,000 tested, 0.17% active; NTR1-U2OS beta-arrestin-GFP spot imaging, agonist mode; P30989;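 active = activation at or above 40% of the spot to cytoplasm intensity ratio, with at least 20 cells analyzed; inconclusive = wells under 20 cells, flagged as cytotoxic or low count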;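 also: 0% = DMSO without peptide and 100% = 100 nM NTR1 peptide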
U2OS cAMP counter – nonselective cAMP signaling inhibitor, MC4R antagonist counter-screen; shares compounds with MC4R antag cAMP; parental U2OS, forskolin cAMP, LANCE TR-FRET; inhibition, % at 6.5 µM; 1,600 tested, 26% active;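 active = mean inhibition over triplicates above the low-control well mean plus 3 SD, set per campaign, cut at about 13% in these data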;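 also: signal is single emission at 671 nm which falls as cellular cAMP rises; 0% = forskolin-stimulated wells and 100% = buffer without forskolin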
MC4R cAMP antag – human MC4R cAMP antagonism confirmation; shares compounds with MC4R antag cAMP; MC4R-expressing cells, MTII-stimulated cAMP, TR-FRET; inhibition, % at 6.5 µM; 1,600 tested, 27% active; in the data active = inhibition above about 29%;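 also: 0% = agonist stimulated wells alone and 100% = agonist stimulated wells plus saturating reference antagonist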
Starred values were filed as active, the others as inactive.

What do the screens show for `O=C(Nc1cccc([N+](=O)[O-])c1)Nc1cccc([N+](=O)[O-])c1`?
MC4R antag cAMP: 34*; MC4R barr agon: 1; Exocytosis inh: -2; A1 inh: 0; sPLA2-III inh: 9; NTR1 ag: 4; U2OS cAMP counter: 11; MC4R cAMP antag: 14

Results for CCOC(=O)COc1ccccc1/C=C\[N+](=O)[O-] ?
MC4R antag cAMP: 29*; MC4R barr agon: -5; Exocytosis inh: 43; A1 inh: 3; U2OS cAMP counter: 37*; MC4R cAMP antag: 44*

Results for Cc1cccc(NC(=O)CNC(=O)[C@@H](Cc2ccccc2)NC(=O)[C@H]2O[C@@H](n3ccc(N)nc3=O)[C@H](O)[C@@H]2O)c1C ?
sPLA2-III inh: 10

What do the screens show for `COC(=O)c1cc2c(c3c4ccccc4n(S(=O)(=O)c4ccc(C)cc4)c13)C(=O)N(Cc1ccccc1)C2`?
sPLA2-III inh: 1

Results for O=S(=O)(c1ccccc1)C1CON(Cc2ccccc2)C1c1ccccc1 (stereo not given) ?
MC4R antag cAMP: 30*; MC4R barr agon: 2; Exocytosis inh: -4; A1 inh: 1; sPLA2-III inh: 4; NTR1 ag: 1; U2OS cAMP counter: 2; MC4R cAMP antag: -9

How did O=C(NC(Cc1c[nH]c2ccccc12)C(=O)N/N=C/c1ccc(Cl)cc1)c1cccs1 (stereo not given) do in these assays?
MC4R antag cAMP: 30*; MC4R barr agon: 0; Exocytosis inh: -1; A1 inh: -1; sPLA2-III inh: -91; NTR1 ag: 10; U2OS cAMP counter: 2; MC4R cAMP antag: 7

Results for O=C1/C(=C\c2ccc(Cl)c(Cl)c2)CN(C(=O)CCN2CCOCC2)C/C1=C/c1ccc(Cl)c(Cl)c1 ?
MC4R antag cAMP: 37*; MC4R barr agon: -4; Exocytosis inh: 65*; sPLA2-III inh: -17; U2OS cAMP counter: 26*; MC4R cAMP antag: 31*

How did CCN(C(=O)COC(=O)/C=C/c1cnc2ccccc2n1)C1CCS(=O)(=O)C1 (stereo not given) do in these assays?
MC4R antag cAMP: 29*; MC4R barr agon: 1; Exocytosis inh: 10; A1 inh: 0; sPLA2-III inh: 2; NTR1 ag: 0; U2OS cAMP counter: -5; MC4R cAMP antag: -2

What do the screens show for `O=S1(=O)CC(N2CCC(c3ccccc3)CC2)CN1Cc1cn(Cc2ccc(C(F)(F)F)cc2)nn1` (stereo not given)?
sPLA2-III inh: -4

What do the screens show for `COc1ccc2c(c1)c(CC(=O)Nc1ccc(C(C)=O)cc1)c(C)n2C(=O)c1ccc(Cl)cc1`?
MC4R antag cAMP: 29*; MC4R barr agon: 0; Exocytosis inh: 2; A1 inh: -1; sPLA2-III inh: -19; NTR1 ag: -2; U2OS cAMP counter: 0; MC4R cAMP antag: 7

How did C=CCN1C(=O)[C@H](CC(=O)NCc2ccc(C)o2)[C@@]2(C(=O)OCC)CCCC=C12 do in these assays?
sPLA2-III inh: -7

What do the screens show for `CN(C)CCCN(C(=O)c1ccc(S(=O)(=O)N(C)Cc2ccccc2)cc1)c1nc2cc3c(cc2s1)OCO3`?
MC4R antag cAMP: 1; MC4R barr agon: 1; Exocytosis inh: 34; A1 inh: 0; sPLA2-III inh: -5; NTR1 ag: 27

How did COc1cc(C(=S)N2CCOCC2)ccc1OC(=O)c1ccc([N+](=O)[O-])cc1[N+](=O)[O-] do in these assays?
MC4R antag cAMP: 37*; MC4R barr agon: -1; Exocytosis inh: 4; A1 inh: 0; sPLA2-III inh: -3; NTR1 ag: 4; U2OS cAMP counter: 6; MC4R cAMP antag: 28

Results for COc1ccccc1-n1c(-c2ccco2)n[nH]c1=S ?
MC4R antag cAMP: 3; MC4R barr agon: -3; Exocytosis inh: -11; A1 inh: 0; sPLA2-III inh: 7; NTR1 ag: -1

How did COCCCNC(=O)c1ccc(Cn2c(=O)c3ccccc3n(Cc3ccc(Br)cc3)c2=O)cc1 do in these assays?
sPLA2-III inh: 2

Results for CC1Cc2ccccc2N1S(=O)(=O)c1cnc(Cl)c(Br)c1 (stereo not given) ?
MC4R antag cAMP: 30*; MC4R barr agon: -2; Exocytosis inh: -4; A1 inh: -1; sPLA2-III inh: 6; NTR1 ag: 10; U2OS cAMP counter: 22*; MC4R cAMP antag: 38*

What do the screens show for `COc1ccc2cc(C3CC(c4ccco4)=NN3S(C)(=O)=O)c(Cl)nc2c1` (stereo not given)?
MC4R antag cAMP: 5; MC4R barr agon: 0; Exocytosis inh: 5; A1 inh: 0; sPLA2-III inh: 6; NTR1 ag: 2

How did Cc1cc(NC(=O)/C(C#N)=C/c2ccc(-c3ccc(SC(F)F)cc3)o2)n(-c2ccccc2)n1 do in these assays?
MC4R antag cAMP: 36*; MC4R barr agon: -2; Exocytosis inh: 7; A1 inh: 4; sPLA2-III inh: -5; NTR1 ag: 26; U2OS cAMP counter: 2; MC4R cAMP antag: -6

What do the screens show for `CCOP(=O)(OCC)C(NC(=O)Nc1cccc(Cl)c1)c1ccccc1` (stereo not given)?
MC4R antag cAMP: 30*; MC4R barr agon: 1; Exocytosis inh: 2; A1 inh: 0; sPLA2-III inh: -24; NTR1 ag: -2; U2OS cAMP counter: -1; MC4R cAMP antag: 16

What do the screens show for `COc1ccc(CS(=O)(=O)/C(Cl)=C(/Cl)C(=O)Nc2ccc(OC)nc2)cc1`?
MC4R antag cAMP: 44*; MC4R barr agon: -2; Exocytosis inh: 84*; A1 inh: 0; NTR1 ag: 1; U2OS cAMP counter: 33*; MC4R cAMP antag: 37*

How did O=C(NCc1ccncc1)c1cc(C(=O)C2CCCCC2)c[nH]1 do in these assays?
MC4R antag cAMP: 30*; MC4R barr agon: -1; Exocytosis inh: 1; A1 inh: 0; sPLA2-III inh: -1; NTR1 ag: 2; U2OS cAMP counter: 4; MC4R cAMP antag: -7

Results for COc1ccc(NC(=O)CN(C)C(=O)c2sc3cc(Cl)ccc3c2Cl)cc1 ?
MC4R antag cAMP: 9; MC4R barr agon: -1; Exocytosis inh: 11; A1 inh: 0; sPLA2-III inh: -15; NTR1 ag: 13

What do the screens show for `CCc1nnc(NS(=O)(=O)c2ccc(N/C=C\C(=O)c3cccc(OC)c3)cc2)s1`?
MC4R antag cAMP: 34*; MC4R barr agon: -2; Exocytosis inh: -4; A1 inh: 0; sPLA2-III inh: -37; NTR1 ag: 0; U2OS cAMP counter: 2; MC4R cAMP antag: 9

What do the screens show for `Cc1cc(OCC(=O)NCCc2cccc(F)c2)c2c(C)cc(=O)oc2c1`?
MC4R antag cAMP: 3; MC4R barr agon: 2; Exocytosis inh: -2; A1 inh: 0; sPLA2-III inh: 4; NTR1 ag: 2

What do the screens show for `CC(C)N1C(=O)S/C(=C/c2ccccc2OCc2ccc(C(=O)O)cc2)C1=O`?
MC4R antag cAMP: 31*; MC4R barr agon: -1; Exocytosis inh: -2; A1 inh: 0; sPLA2-III inh: -24; NTR1 ag: 0; U2OS cAMP counter: -4; MC4R cAMP antag: -4

How did C=CCN1[C@@H](C)[C@H](c2ccccc2)Oc2cccc(NCC(C)C)c2S1(=O)=O do in these assays?
sPLA2-III inh: 8
